Test results reported in ChEMBL document CHEMBL4613265, “Novel Human Neutral Sphingomyelinase 2 Inhibitors as Potential Therapeutics for Alzheimer's Disease” (J Med Chem, 2020).

How the values were obtained:
[1] = Stability in human liver microsomes assessed as parent compound remaining at 1 uM measured after 60 mins in absence of NADPH by LC-MS/MS analysis; format: ADME, Microsome; settings: for remaining at 1 h, 1 µM: liver microsomes, read-out: Stability
Method in brief: (§1)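 Cofactor-free control for cofactor-independent degradation. Mouse or human liver microsomes at 0.2 mg/mL, 1 μM compound (final), 100 mM potassium phosphate at pH 7.4, no NADPH regenerating system. Adding microsomes started the reaction; run in triplicate. Sampled at 60 min and quenched with three volumes of ice-cold acetonitrile spiked with internal standard.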

[2] = Stability in mouse liver microsomes assessed as parent compound remaining at 1 uM measured after 60 mins in absence of NADPH by LC-MS/MS analysis; format: ADME, Microsome; settings: for remaining at 1 h, 1 µM: liver microsomes, read-out: Stability; method in brief: as §1
[3] = system: Cytochrome P450; assay: Stability in human liver microsomes assessed as CYP450-mediated metabolism by measuring parent compound remaining at 1 uM measured after 60 mins in presence of NADPH generating system by LC-MS/MS analysis; format: ADME; settings: 1 h
Method in brief: (§2)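 Liver microsomes from mouse or human, 0.2 mg/mL, with 1 μM compound (final) in 100 mM potassium phosphate at pH 7.4. Adding microsomes started the reaction; triplicates. After 60 min, quenched with 3 volumes of ice-cold acetonitrile containing internal standard.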

[4] = Stability in mouse liver microsomes assessed as CYP450-mediated metabolism by measuring parent compound remaining at 1 uM measured after 60 mins in presence of NADPH generating system by LC-MS/MS analysis; format: ADME; settings: 1 h; method in brief: as §2

remaining at 1 h, 1 µM [1] [%] | remaining at 1 h, 1 µM [2] [%] | Stability [3] [%] | Parent compound remaining [4] [%] | Stability ([1]; microsomes, 1 h, 1 µM) | Stability ([2]; microsomes, 1 h, 1 µM) | SMILES
> 95 | > 95 | – | – | – | – | COc1ccc(-c2c(C)nc3c(N4CC[C@@H](NC(=O)[C@@H](OC)c5ccccc5)C4)cc(C)nn23)cc1OC
> 95 | > 95 | – | – | – | – | COc1ccc(-c2c(C)nc3c(N4CC[C@@H](NC(=O)COc5ccccc5)C4)cc(C)nn23)cc1OC
> 95 | > 95 | – | – | – | – | COc1ccc(-c2c(C)nc3c(N4CC[C@@H](NC(=O)Oc5cccc(C)c5)C4)cc(C)nn23)cc1OC
> 95 | > 95 | – | – | – | – | COc1ccc(-c2c(C)nc3c(N4CC[C@@H](NS(N)(=O)=O)C4)cc(C)nn23)cc1OC
> 95 | > 95 | 88 | 52 | – | – | CCCCCC(=O)N[C@@H]1CCN(c2cc(C)nn3c(-c4ccc(OC)c(OC)c4)c(C)nc23)C1
> 95 | > 95 | – | – | – | – | CC(=O)N[C@@H]1CCN(c2cc(C)nn3c(-c4ccc(C(F)(F)F)cc4)c(C)nc23)C1
> 95 | > 95 | – | – | – | – | COc1ccc(-c2c(C)nc3c(N4CCN(C(=O)OC(C)(C)C)CC4)cc(C)nn23)cc1OC
> 95 | > 95 | – | – | – | – | CC(=O)N[C@@H]1CCN(c2cc(C)nn3c(-c4cccc(N5CCOCC5)c4)c(C)nc23)C1
> 95 | > 95 | 58 | 1 | – | – | COc1ccc(-c2c(C)nc3c(N4CCCC4)cc(C)nn23)cc1OC
> 95 | > 95 | – | – | – | – | COc1cc(-c2c(C)nc3c(N4CC[C@@H](NC(C)=O)C4)cc(C)nn23)cc(OC)c1OC
> 95 | > 95 | 11 | 8 | – | – | COc1ccc(-c2c(C)nc3c(N4CC[C@@H](SC(C)=O)C4)cc(C)nn23)cc1OC
> 95 | > 95 | – | – | – | – | COc1ccc(-c2c(C)nc3c(N4CC[C@@H](NC(=O)OC5CCCCC5)C4)cc(C)nn23)cc1OC
> 95 | > 95 | – | – | – | – | COc1ccc(-c2c(C)nc3c(N4CC[C@@H](NC(=O)NC(C)C)C4)cc(C)nn23)cc1OC
> 95 | > 95 | – | – | – | – | COc1ccc(-c2c(C)nc3c(N4CC[C@@H](OC(C)=O)C4)cc(C)nn23)cc1OC
> 95 | > 95 | – | – | – | – | COc1ccc(-c2c(C)nc3c(N4CCN(C(=O)OC(C)(C)C)C4)cc(C)nn23)cc1OC
> 95 | > 95 | – | – | – | – | COc1ccc(-c2c(C)nc3c(N4CC[C@@H](F)C4)cc(C)nn23)cc1OC
> 95 | > 95 | – | – | – | – | COc1ccc(-c2c(C)nc3c(N4CC=CC4)cc(C)nn23)cc1OC
> 95 | > 95 | – | – | – | – | COc1ccc(-c2c(C)nc3c(N4CC[C@@H](NC(C)=O)C4)cc(C)nn23)cn1
> 95 | > 95 | – | – | – | – | CC(=O)N[C@@H]1CCN(c2cc(C)nn3c(-c4ccco4)c(C)nc23)C1

remaining at 1 h, 1 µM [1] [%] | remaining at 1 h, 1 µM [2] [%] | Stability [3] [%] | Parent compound remaining [4] [%] | Stability ([1]; microsomes, 1 h, 1 µM) | Stability ([2]; microsomes, 1 h, 1 µM) | SMILES
> 95 | > 95 | 113 | 117 | – | – | COc1ccc(-c2c(C)nc3c(N4CC[C@@H](NC(=O)C(F)(F)F)C4)cc(C)nn23)cc1OC
> 95 | > 95 | – | – | – | – | COc1ccc(-c2c(C)nc3c(N4CC[C@@H](NS(C)(=O)=O)C4)cc(C)nn23)cc1OC
> 95 | > 95 | 29 | 2 | – | – | COc1ccc(-c2c(C)nc3c(N4CC[C@@H](NS(=O)(=O)c5ccc(C)cc5)C4)cc(C)nn23)cc1OC
> 95 | > 95 | – | – | – | – | CC(=O)N[C@@H]1CCN(c2cc(C)nn3c(-c4ccc(C#N)cc4)c(C)nc23)C1
> 95 | > 95 | – | – | – | – | CCN(CCNC(C)=O)c1cc(C)nn2c(-c3ccc(OC)c(OC)c3)c(C)nc12
> 95 | > 95 | 28 | 53 | – | – | COc1ccc(-c2cnc3c(N4CC[C@@H](NC(C)=O)C4)cc(C)nn23)cc1OC
> 95 | > 95 | – | – | – | – | COc1ccc(-c2c(C)nc3c(N4CC[C@@H](NC(=O)Oc5ccc6ccccc6c5)C4)cc(C)nn23)cc1OC
> 95 | > 95 | – | – | – | – | COc1ccc(-c2c(C)nc3c(N4CC[C@@H](NS(=O)(=O)c5ccc(C#N)cc5)C4)cc(C)nn23)cc1OC
> 95 | > 95 | – | – | – | – | COc1ccc(-c2c(C)nc3c(N4CC[C@@H](NC(C)=O)C4)cc(C)nn23)cc1F
> 95 | > 95 | – | – | – | – | COc1ccc(-c2c(C)nc3c(N4CCC(F)(F)C4)cc(C)nn23)cc1OC
> 95 | > 95 | – | – | – | – | COc1ccc(-c2c(C)nc3c(N4CC[C@@H](N=[N+]=[N-])C4)cc(C)nn23)cc1OC
> 95 | > 95 | 111 | 95 | – | – | COc1ccc(-c2c(C)nc3c(N4CC[C@@H](NS(=O)(=O)C5CC5)C4)cc(C)nn23)cc1OC
> 95 | > 95 | 92 | 68 | – | – | COc1ccc(-c2cnc3c(N4CC[C@@H](NC(C)=O)C4)ccnn23)cc1OC
> 95 | > 95 | – | – | – | – | COc1ccc(-c2c(C)nc3c(N4CC[C@@H](N5CCOCC5)C4)cc(C)nn23)cc1OC
– | – | – | – | Unstable | Unstable | COc1ccc(-c2c(C)nc3c(N4CC[C@@H](n5cc(-c6ccccc6)nn5)C4)cc(C)nn23)cc1OC
> 95 | > 95 | 50 | 28 | – | – | CC(=O)N[C@@H]1CCN(c2cc(C)nn3c(-c4cccs4)c(C)nc23)C1
> 95 | > 95 | – | – | – | – | COc1ccc(-c2c(C)nc3c(N4CC[C@@H](NS(=O)(=O)C(C)C)C4)cc(C)nn23)cc1OC
> 95 | > 95 | – | – | – | – | CC(=O)N[C@@H]1CCN(c2cc(C)nn3c(-c4nccs4)c(C)nc23)C1
> 95 | > 95 | – | – | – | – | COc1ccc(-c2c(C)nc3c(N4CC[C@@H](O)C4)cc(C)nn23)cc1OC

remaining at 1 h, 1 µM [1] [%] | remaining at 1 h, 1 µM [2] [%] | Stability [3] [%] | Parent compound remaining [4] [%] | Stability ([1]; microsomes, 1 h, 1 µM) | Stability ([2]; microsomes, 1 h, 1 µM) | SMILES
> 95 | > 95 | 95 | 78 | – | – | COc1ccc(-c2c(C)nc3c(N4CC[C@@H](NS(=O)(=O)c5cccs5)C4)cc(C)nn23)cc1OC
> 95 | > 95 | 90 | 87 | – | – | COc1ccc(-c2c(C)nc3c(N4CC[C@@H](NC(=O)Nc5ccccc5)C4)cc(C)nn23)cc1OC
> 95 | > 95 | – | – | – | – | COc1ccc(-c2c(C)nc3c(N4CCN(C(C)=O)CC4)cc(C)nn23)cc1OC
> 95 | > 95 | – | – | – | – | COc1cc(-c2c(C)nc3c(N4CC[C@@H](NC(C)=O)C4)cc(C)nn23)ccc1F
> 95 | > 95 | – | – | – | – | COc1ccc(-c2c(C)nc3c(N4CC[C@@H](N)C4)cc(C)nn23)cc1OC
> 95 | > 95 | – | – | – | – | COc1ccc(-c2c(C)nc3c(N4CC[C@@H](NC(C)=O)C4)ccnn23)cc1OC
> 95 | > 95 | – | – | – | – | CC(=O)N[C@@H]1CCN(c2cc(C)nn3c(-c4ccc5cc[nH]c5c4)c(C)nc23)C1
> 95 | > 95 | – | – | – | – | CC(=O)N[C@@H]1CCN(c2cc(C)nn3c(-c4ccccc4)c(C)nc23)C1
> 95 | > 95 | – | – | – | – | COc1ccc(-c2c(C)nc3c(N4CC[C@@H](NC(=O)OCc5ccccc5)C4)cc(C)nn23)cc1OC
> 95 | > 95 | – | – | – | – | COc1ccc(-c2c(C)nc3c(N4CC[C@@H](NC(=O)Cc5ccccc5)C4)cc(C)nn23)cc1OC
> 95 | > 95 | – | – | – | – | COc1ccc(-c2c(C)nc3c(N4CC[C@H](O)C4)cc(C)nn23)cc1OC
> 95 | > 95 | – | – | – | – | COc1ccc(-c2c(C)nc3c(N4CC[C@@H](NC(C)=O)C4)cc(Cl)nn23)cc1OC
> 95 | > 95 | – | – | – | – | COc1ccc(-c2c(C)nc3c(N4CC[C@@H](NS(=O)(=O)c5ccc(NC(C)=O)cc5)C4)cc(C)nn23)cc1OC
> 95 | > 95 | – | – | – | – | COc1ccc(-c2c(C)nc3c(N4CCN(C(=O)C5CCCCC5)CC4)cc(C)nn23)cc1OC
> 95 | > 95 | – | – | – | – | COc1ccc(-c2c(C)nc3c(N4CC[C@@H](NC(=O)c5ccccc5)C4)cc(C)nn23)cc1OC
> 95 | > 95 | – | – | – | – | COc1ccc(-c2c(C)nc3c(N4CCOCC4)cc(C)nn23)cc1OC
> 95 | > 95 | – | – | – | – | CC(=O)N[C@@H]1CCN(c2cc(C)nn3cc(C)nc23)C1
> 95 | > 95 | – | – | – | – | CC(=O)N[C@@H]1CCN(c2cc(C)nn3c(-c4cccc(S(=O)(=O)N(C)C)c4)c(C)nc23)C1
